# Calls of active or inactive are those of the source. The calls are words filed in the database; no cut-off is given here.
# Legend:
# [1] = AUC in mouse at 10 mg/kg, po; assay type: ADME, organism-based; settings: in vivo
# Method in brief: (§1)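 Mice dosed orally by gavage, dose volume set by morning body weight. Serial blood samples (~30 μl) from submandibular or saphenous vein into K2EDTA. Plasma separated by centrifugation at 3000 g, stored at −70 °C, analysed by LC/MS/MS.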
# [2] = target: T1, C-X-C chemokine receptor type 6 (Homo sapiens, UniProt O00574); experiment: Antagonist activity at Prolink-tagged human CXCR6 receptor assessed as inhibition of forskolin-induced cAMP accumulation by DiscoveRx cell based assay relative to control; assay type: functional; parameters: concentration or dose not given beside the values; settings: concentration not given here
# Method in brief: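 CXCR6 β-arrestin cells in OptiMEM with 2% FBS, 500 cells/well, grown overnight; compounds added, then forskolin with 20 nM CXCL16 (stock concentrations) in HBSS/HEPES/BSA with RO-20-1724, 30 min at room temperature. cAMP read by LANCE Ultra TR-FRET after a further 30 min. Hill slope fixed at 1; at least two runs on different days, averaged pIC50 ± SD.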
# Target sequence in this assay (O00574 whole entry, looked up): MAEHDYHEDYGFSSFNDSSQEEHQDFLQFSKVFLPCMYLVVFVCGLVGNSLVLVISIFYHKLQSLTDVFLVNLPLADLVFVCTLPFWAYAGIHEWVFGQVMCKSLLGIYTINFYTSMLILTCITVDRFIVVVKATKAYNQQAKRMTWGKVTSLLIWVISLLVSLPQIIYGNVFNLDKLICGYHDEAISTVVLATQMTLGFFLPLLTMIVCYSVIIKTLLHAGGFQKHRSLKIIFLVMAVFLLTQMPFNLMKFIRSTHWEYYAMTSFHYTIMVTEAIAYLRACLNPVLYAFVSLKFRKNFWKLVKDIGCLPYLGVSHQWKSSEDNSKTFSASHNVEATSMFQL
# [3] = Clearance in mouse at 5 mg/kg, iv; assay type: ADME, organism-based; settings: in vivo
# SK-HEP1 [4] = experiment: Antitumor activity against human SKHEP1 cells xenografted in NOD/SCID mouse assessed as inhibition of tumor growth at 30 to 60 mg/kg, po administered on day 4 to day 30 post-tumor cell inoculation; assay type: functional, organism-based
# [5] = Half life in mouse at 10 mg/kg, po; assay type: ADME, organism-based; settings: in vivo; method in brief: as §1
# [6] = target: T2, C-X-C chemokine receptor type 6 (Mus musculus, UniProt Q9EQ16); experiment: Antagonist activity at mouse CXCR6 by DiscoveRx cell based beta-arrestin assay
# T2 sequence (Q9EQ16 whole entry): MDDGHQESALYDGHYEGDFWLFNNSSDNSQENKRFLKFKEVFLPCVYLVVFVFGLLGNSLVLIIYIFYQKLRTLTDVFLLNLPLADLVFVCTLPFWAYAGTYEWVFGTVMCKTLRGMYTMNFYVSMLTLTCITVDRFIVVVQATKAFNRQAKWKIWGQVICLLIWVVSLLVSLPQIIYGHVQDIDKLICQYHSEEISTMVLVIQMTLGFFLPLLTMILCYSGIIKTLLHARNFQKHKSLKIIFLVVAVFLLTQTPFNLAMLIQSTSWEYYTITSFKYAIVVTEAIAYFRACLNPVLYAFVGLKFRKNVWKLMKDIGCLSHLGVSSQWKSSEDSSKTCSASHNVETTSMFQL
# [7] = Drug metabolism in human liver microsomes incubated up to 1 hr; assay type: ADME, Microsome; settings: read-out: Drug metabolism
# Method in brief: (§2)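 Liver microsomes (1.0 mg/mL) preincubated with compound (1 μM final) for 10 min at 37 °C. Reaction started with NADPH-generating system (NADP+, glucose-6-phosphate, G6PDH, MgCl2) in 100 mM potassium phosphate, pH 7.4. Sampled at 0, 5, 15, 30 and 60 min; percent remaining at 1 hr reported.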
# [8] = target: T1, C-X-C chemokine receptor type 6; experiment: Inhibition of CXCR6-mediated cell invasion in human SKHEP1 cells after 72 hrs by transwell assay; assay type: cell-based; settings: SK-HEP1
# Method in brief: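 SK-HEP-1 cells, 100k/well in 0.2% FBS, seeded in upper chamber of a chemotaxis plate coated with matrigel (250 μg/ml). CXCL16 (0.6 μg/ml) in lower chamber; compound in both chambers. Kept at 37 °C, 5% CO2 and imaged hourly in IncuCyte. Migration quantified as confluence from phase-contrast images.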
# Target sequence in this assay (O00574 whole entry, looked up): as the sequence (O00574 whole entry, looked up) above
# [9] = Toxicity in NOD/SCID mouse xenografted with human SKHEP1 cells assessed as effect on behavior phenotypes at 30 to 60 mg/kg, po administered on day 4 to day 30 post-tumor cell inoculation; assay type: organism-based, SK-HEP1; settings: in vivo
# SK-HEP1 [10] = experiment: Antitumor activity against human SKHEP1 cells xenografted in NOD/SCID mouse assessed as tumor weight at 30 mg/kg, po administered on day 4 to day 30 post-tumor cell inoculation (reference value: 151 +/- 66 mg); assay type: functional
# [11] = Toxicity in NOD/SCID mouse xenografted with human SKHEP1 cells assessed as animal weight at 30 to 60 mg/kg, po administered on day 4 to day 30 post-tumor cell inoculation; assay type: organism-based, SK-HEP1; settings: in vivo
# [12] = target: T1, C-X-C chemokine receptor type 6; experiment: Antagonist activity at Prolink-tagged human CXCR6 receptor assessed as inhibition of CXCL16-induced beta-arrestin recruitment by DiscoveRx cell based assay
# Target sequence in this assay (O00574 whole entry): as the sequence (O00574 whole entry, looked up) above
# [13] = Volume of distribution at steady state in mouse at 5 mg/kg, iv; assay type: ADME, organism-based; settings: in vivo, read-out: Vdss
# [14] = Cmax in mouse at 10 mg/kg, po; assay type: ADME, organism-based; parameters: dose 10 mg/kg, route oral; settings: in vivo; method in brief: as §1
# [15] = Toxicity in NOD/SCID mouse xenografted with human SKHEP1 cells assessed as animal death at 30 to 60 mg/kg, po administered on day 4 to day 30 post-tumor cell inoculation; assay type: organism-based, SK-HEP1; settings: in vivo
# [16] = tested on: CXCR6 receptor (Prolink-tagged, human); experiment: Safety index, ratio of LC50 for toxicity in human liver microsomes to IC50 for Prolink-tagged human CXCR6 receptor; settings: read-out: Ratio LC50/IC50
# SK-HEP1 [17] = experiment: Toxicity in human SKHEP1 cells assessed as effect on cell viability after 72 hrs; assay type: cell-based; settings: sk-hep1, 72 h
# [18] = Stability in mouse plasma; assay type: ADME, cell-free
# [19] = Drug metabolism in mouse liver microsomes incubated up to 1 hr; assay type: ADME, Microsome; settings: read-out: Drug metabolism; method in brief: as §2
# [20] = Toxicity in human liver microsomes; parameters: species or system Microsome
# [21] = Stability in human plasma; assay type: ADME, cell-free
# SK-HEP1 [22] = experiment: Antitumor activity against human SKHEP1 cells xenografted in NOD/SCID mouse assessed as tumor weight at 60 mg/kg, po administered on day 4 to day 30 post-tumor cell inoculation (reference value: 151 +/- 66 mg); assay type: functional
# [23] = Half life in mouse at 5 mg/kg, iv; assay type: ADME, organism-based; settings: in vivo
# [24] = target: T1, C-X-C chemokine receptor type 6; experiment: Antagonist activity at Prolink-tagged human CXCR6 receptor assessed as inhibition of CXCL16-induced beta-arrestin recruitment by DiscoveRx cell based assay relative to control; parameters: concentration or dose not given beside the values; settings: concentration not given here
# Method in brief: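 CXCR6 β-arrestin cells in assay media without G418/hygromycin, 800 cells/well, grown overnight at 37 °C; compounds added acoustically (DMSO ≤0.3%), then 20 nM CXCL16 (final) for 90 min at 37 °C. PathHunter luminescence read. Normalized between CXCL16-alone and no-ligand wells; four-parameter fit with Hill slope fixed at 1; at least two runs on different days, averaged pIC50 ± SD.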
# Target sequence in this assay (O00574 whole entry, looked up): as the sequence (O00574 whole entry, looked up) above
# [25] = Ratio of solubility of compound in aqueous buffer at pH 5 to 7.4 to IC50 for Prolink-tagged human CXCR6 receptor by DiscoveRx cell based assay; assay type: physicochemical
smiles,measurement,setting,value
COc1cc(C(=O)N[C@@H]2C[C@H]3CCC[C@@H](C2)N3Cc2nc3c(C(F)(F)F)cccc3s2)cc(OC)c1OC,AUC,[1],2050 ng·h/mL
same,inhibition,[2],98%
same,clearance,[3],28.4 mL/min/kg
same,Activity,SK-HEP1 [4],Active
same,half-life,[5],2.82 h
same,IC50,[6],> 40 µM
same,metabolised at 1 h,[7],100%
same,inhibition,[8],Dose-dependent effect
same,Activity,[9],Non-Toxic
same,Activity,SK-HEP1 [10],59 mg
same,Activity,[11],Non-Toxic
same,IC50,[12],0.04 µM
same,Vd,[13],3.32 L/kg
same,Cmax,[14],798 ng/mL
same,Activity,[15],Non-Toxic
same,selectivity ratio,[16],> 40
same,Activity,SK-HEP1 [17],Non-Toxic
same,Stability,[18],Stable
same,metabolised at 1 h,[19],100%
same,LC50,[20],>= 25 uM
same,Stability,[21],Stable
same,Activity,SK-HEP1 [22],55 mg
same,half-life,[23],1.58 h
same,inhibition,[24],103%
same,Ratio,[25],>= 10
